Experimental data from PMC7717452 (Journal of Enzyme Inhibition and Medicinal Chemistry, 2020).
Where “and” joins values, the source holds several entries; their conditions need not be identical. Equal entries are not always repeated. Values belong to the compound of their own block, whether it stands above or below them.

What was measured:
[1] = molecular target: T1, LiTryS (Leishmania infantum trypanothione synthetase) (Leishmania infantum, UniProt A4I2Z3); assay: TryS activity end-point assay; type: biochemical; settings: for IC50: IC50 value, LiTryS, ± 2σ, ∼30 assumed for 50 ± 5% inhibition at 30 µM; for % TryS inhibition at 30 µM, LiTryS: NA = not active (enzyme activity > 95%)
T1 sequence (A4I2Z3 1-652): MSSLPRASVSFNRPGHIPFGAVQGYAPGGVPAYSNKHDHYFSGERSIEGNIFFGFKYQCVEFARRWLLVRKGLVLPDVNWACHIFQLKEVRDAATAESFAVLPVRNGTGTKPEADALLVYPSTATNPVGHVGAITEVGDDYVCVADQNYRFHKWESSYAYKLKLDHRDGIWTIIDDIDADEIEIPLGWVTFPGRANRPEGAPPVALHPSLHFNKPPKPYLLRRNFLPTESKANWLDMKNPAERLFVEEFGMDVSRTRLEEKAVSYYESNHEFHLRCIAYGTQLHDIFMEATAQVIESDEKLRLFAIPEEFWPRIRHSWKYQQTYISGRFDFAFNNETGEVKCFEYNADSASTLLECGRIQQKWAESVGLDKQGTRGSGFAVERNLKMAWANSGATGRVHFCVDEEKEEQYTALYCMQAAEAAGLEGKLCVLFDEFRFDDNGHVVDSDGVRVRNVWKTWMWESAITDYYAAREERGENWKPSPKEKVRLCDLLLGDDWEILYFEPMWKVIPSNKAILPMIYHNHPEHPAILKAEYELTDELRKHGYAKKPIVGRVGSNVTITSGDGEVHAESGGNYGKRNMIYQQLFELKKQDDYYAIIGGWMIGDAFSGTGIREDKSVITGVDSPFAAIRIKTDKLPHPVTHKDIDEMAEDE
Method in brief: (§1)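 Recombinant TryS end-point assay in 100 mM HEPES pH 7.4 with 5 mM DTT, 10 mM MgSO4 and 0.5 mM EDTA. ATP was 150 µM and spermidine 2 mM. GSH was 0.25 mM for LiTryS, 0.05 mM for TbTryS and 0.57 mM for TcTryS. Enzyme started the reaction and BIOMOL Green stopped it after 15 min. A650 was read after 20 min at room temperature. Values were corrected with no-enzyme blanks and for compound interference with phosphate. At least quadruplicates; IC50 is given ± 2σn-1.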

TcTryS = molecular target: T2, TcTryS (Trypanosoma cruzi, UniProt Q9GT49); assay: TryS activity end-point assay; type: biochemical; settings: IC50 value, TcTryS, ± 2σ; ~30 assumed for 50 ± 5% inhibition at 30 µM
T2 sequence (Q9GT49 1-647): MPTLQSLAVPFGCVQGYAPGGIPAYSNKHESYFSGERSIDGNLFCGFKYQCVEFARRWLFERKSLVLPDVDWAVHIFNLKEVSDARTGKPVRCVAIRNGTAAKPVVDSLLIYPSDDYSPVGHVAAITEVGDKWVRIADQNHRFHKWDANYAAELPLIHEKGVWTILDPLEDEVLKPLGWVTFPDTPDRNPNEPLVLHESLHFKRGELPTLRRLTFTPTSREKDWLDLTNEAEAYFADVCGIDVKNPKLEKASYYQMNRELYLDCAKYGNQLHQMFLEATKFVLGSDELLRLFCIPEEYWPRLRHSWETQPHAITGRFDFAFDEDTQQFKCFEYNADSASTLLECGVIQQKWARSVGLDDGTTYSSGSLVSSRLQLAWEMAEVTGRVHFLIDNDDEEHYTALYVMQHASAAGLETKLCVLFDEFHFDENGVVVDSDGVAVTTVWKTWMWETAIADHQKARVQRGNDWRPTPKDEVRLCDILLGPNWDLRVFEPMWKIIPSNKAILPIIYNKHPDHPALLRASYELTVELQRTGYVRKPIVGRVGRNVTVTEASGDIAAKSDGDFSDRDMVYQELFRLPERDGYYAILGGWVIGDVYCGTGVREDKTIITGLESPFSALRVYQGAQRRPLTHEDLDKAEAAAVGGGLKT
Method in brief: as §1

Cytotoxicity assay = type: cell-based, mouse; settings: mouse, J774 macrophages (ATCC TIB67), non-infected
Method in brief: (§2)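 J774 mouse macrophages were grown in DMEM with 10% FBS and penicillin/streptomycin at 37 °C in humidified 5% CO2. Cells were seeded at 6 × 10^4 cells/mL and exposed the next day for 24 h to test compound at 100 to 0.001 µM (200 µM for one compound). The WST-1 signal was read at A450. % cytotoxicity was calculated against DMSO-treated and untreated cells, and CC50 is given ± σn–1.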

[2] = system: L. braziliensis amastigotes; assay: Macrophage infection assay, L. braziliensis amastigotes; type: cell-based, Leishmania braziliensis; settings: for activity at 10 µM: Leishmania braziliensis, Macrophage, read-out: % infection by L. braziliensis at 10 µM
Method in brief: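 J774 macrophages were plated on coverslips at 1 × 10^5 cells/mL in DMEM with 1% FBS. They were infected with stationary-phase L. braziliensis promastigotes (MHOM/BR/01/BA788; 1:20) for 2 h at room temperature, then 22 h at 35 °C. After washing, cells got test compound (5 or 10 µM, or 10–0.01 µM) in 1% DMSO for 24 h at 37 °C and 5% CO2. Cells were EtOH-fixed and DAPI-stained, and 100–200 macrophages were imaged. % infected cells is relative to DMSO.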

[3] = system: Mouse macrophages from the cell line J774; assay: Cytotoxicity assay; type: cell-based; settings: read-out: CC50, macrophages; 24 h, non-infected J774
Method in brief: as §2

- IC50 [1]: ~30 µM
Compound: O=C(CN1C(=O)Cc2c([nH]c3ccc(Br)cc23)-c2ccc(Cl)cc21)NC1=NCCS1 [Compound 17]

- IC50 [1]: 4 ± 0.5 µM
Compound: NNC(=O)CN1C(=O)Cc2c([nH]c3ccc(Br)cc23)-c2ccc(Cl)cc21 [Compound 8]

- IC50 [1]: ~30 µM
- IC50 (TcTryS): 30 µM
Compound: O=C(CN1C(=O)Cc2c([nH]c3ccc(Br)cc23)-c2ccc(Cl)cc21)Nc1nncs1 [Compound 16]

- IC50 [1]: 5.1 ± 0.5 µM
Compound: NC(=O)CN1C(=O)Cc2c([nH]c3ccc(Br)cc23)-c2ccc(Cl)cc21 [Compound 7]

- % TryS inhibition at 30 µM, LiTryS [1]: 36.2 ± 3.6%
Compound: CCOC(=O)CN1C(=O)Cc2c([nH]c3ccc(Br)cc23)-c2ccc(Cl)cc21 [Compound 5]

- % TryS inhibition at 30 µM, LiTryS [1]: 38.6 ± 1.3%
Compound: O=C(CN1C(=O)Cc2c([nH]c3ccc(Br)cc23)-c2ccc(Cl)cc21)N1CCCCC1 [Compound 24, 9-Bromo-3-chloro-5-[2-oxo-2-(piperidin-1-yl)ethyl]-7,12-dihydrobenzo[2,3]azepino-[4,5-b]indol-6(5H)-one]

- IC50 [1]: 2.3 ± 0.4 µM
Compound: CC(C)(C)NC(=O)CN1C(=O)Cc2c([nH]c3ccc(Br)cc23)-c2ccc(Cl)cc21 [Compound 15]
- cytotoxicity at 24 h, 100 µM (Cytotoxicity assay): 48 ± 8%
- activity at 10 µM ([2]; 24 h): 104 ± 1%

- IC50 [1]: 1.1 ± 0.3 µM
Compound: CN1CCN(CCNC(=O)CN2C(=O)Cc3c([nH]c4ccc(Br)cc34)-c3ccc(Cl)cc32)CC1 [Compound 33]

- IC50 [1]: 0.6 ± 0.1 µM
Compound: O=C(CN1C(=O)Cc2c([nH]c3ccc(Br)cc23)-c2ccc(Cl)cc21)NCCN1CCNCC1 [Compound 32]
- cytotoxicity at 24 h, 100 µM (Cytotoxicity assay): 24 ± 3%
- activity at 10 µM ([2]; 24 h): 139 ± 2%

- IC50 [1]: 30 µM and ~30 µM
Compound: CC(C)(C)OC(=O)N1CCN(C(=O)CN2C(=O)Cc3c([nH]c4ccc(Br)cc34)-c3ccc(Cl)cc32)CC1 [Compound 22]

- IC50 [1]: 0.8 ± 0.1 µM
Compound: O=C(CN1C(=O)Cc2c([nH]c3ccc(Br)cc23)-c2ccc(Cl)cc21)NCCN1CCCCC1 [Compound 31]
- CC50 [3]: 9 ± 1 µM
- % infection by L. braziliensis at 5 µM ([2]; 5 µM, 24 h, relative to infected non-treated macrophages): 49 ± 3 at 5 µM %
- SI, L. braziliensis amastigotes ([2]; selectivity index, macrophage CC50 and amastigote EC50): 2

- IC50 [1]: 0.4 ± 0.1 µM
Compound: NCCCCNC(=O)CN1C(=O)Cc2c([nH]c3ccc(Br)cc23)-c2ccc(Cl)cc21 [Compound 35]
- cytotoxicity at 24 h, 100 µM (Cytotoxicity assay): 0%
- activity at 10 µM ([2]; 24 h): 116 ± 3%

- IC50 [1]: 1.5 ± 0.2 µM
Compound: CCNC(=O)CN1C(=O)Cc2c([nH]c3ccc(Br)cc23)-c2ccc(Cl)cc21 [Compound 11]

- IC50 [1]: 0.5 ± 0.2 µM
Compound: O=C(CN1C(=O)Cc2c([nH]c3ccc(Br)cc23)-c2ccc(Cl)cc21)N1CCCC1 [Compound 25]
- cytotoxicity at 24 h, 100 µM (Cytotoxicity assay): 69%
- activity at 10 µM ([2]; 24 h): 68 ± 8%

- IC50 [1]: 3.3 ± 0.1 µM
Compound: O=C(CN1C(=O)Cc2c([nH]c3ccc(Br)cc23)-c2ccc(Cl)cc21)NCCN1CCOCC1 [Compound 30]
